Where a chain is given by its changes, count along the chain named.
Assays:
Conditions in all cases: stereoisomer not certain
[1] = test system: T1, O5AN1
T1 sequence (whole entry): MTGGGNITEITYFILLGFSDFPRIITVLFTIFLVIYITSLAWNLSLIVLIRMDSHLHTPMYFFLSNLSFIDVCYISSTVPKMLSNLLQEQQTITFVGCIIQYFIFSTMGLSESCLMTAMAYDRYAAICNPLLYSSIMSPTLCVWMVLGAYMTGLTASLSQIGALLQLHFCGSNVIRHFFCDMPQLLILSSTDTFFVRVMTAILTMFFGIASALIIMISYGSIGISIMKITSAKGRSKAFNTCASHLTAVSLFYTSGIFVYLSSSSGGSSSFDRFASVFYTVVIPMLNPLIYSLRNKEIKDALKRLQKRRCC
Summary of the method: (§1)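 Values were gathered from published papers (main text and supplementary material), with extra details requested from the original authors when needed, and checked for typos and inconsistencies. Each receptor–molecule pair is called responsive (active) if the original authors judged the measured signal statistically different from baseline, and non-responsive (inactive) otherwise. Assay methods varied by source, often transient mammalian cell-line luciferase assays. Recorded details include cell line, G-protein, co-transfected protein and tags.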

[2] = biological target: T2, OR10A6 (Homo sapiens) (UniProt Q8NH74)
T2 sequence (whole entry): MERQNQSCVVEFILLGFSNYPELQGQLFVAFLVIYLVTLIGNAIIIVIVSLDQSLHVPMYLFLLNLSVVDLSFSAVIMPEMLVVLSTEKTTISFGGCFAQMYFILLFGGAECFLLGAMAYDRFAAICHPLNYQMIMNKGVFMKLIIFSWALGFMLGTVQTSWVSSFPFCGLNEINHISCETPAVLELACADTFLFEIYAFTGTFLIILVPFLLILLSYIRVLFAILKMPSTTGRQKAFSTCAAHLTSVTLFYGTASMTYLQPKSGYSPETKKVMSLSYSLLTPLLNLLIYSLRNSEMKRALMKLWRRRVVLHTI
Summary of the method: as §1

[3] = biological target: T3, OR10A2 (Homo sapiens) (UniProt Q9H208)
T3 sequence (whole entry): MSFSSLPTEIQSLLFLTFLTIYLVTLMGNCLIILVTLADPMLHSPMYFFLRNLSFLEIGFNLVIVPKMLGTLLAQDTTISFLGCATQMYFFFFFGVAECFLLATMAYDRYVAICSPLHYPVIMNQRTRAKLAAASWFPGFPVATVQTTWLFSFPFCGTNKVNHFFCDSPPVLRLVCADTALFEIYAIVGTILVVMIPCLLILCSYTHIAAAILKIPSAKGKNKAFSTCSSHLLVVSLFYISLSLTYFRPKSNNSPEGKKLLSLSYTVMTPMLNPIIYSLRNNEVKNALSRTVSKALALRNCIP
Summary of the method: as §1

[4] = biological target: T4, OR10A3 (Homo sapiens) (UniProt P58181)
T4 sequence (whole entry): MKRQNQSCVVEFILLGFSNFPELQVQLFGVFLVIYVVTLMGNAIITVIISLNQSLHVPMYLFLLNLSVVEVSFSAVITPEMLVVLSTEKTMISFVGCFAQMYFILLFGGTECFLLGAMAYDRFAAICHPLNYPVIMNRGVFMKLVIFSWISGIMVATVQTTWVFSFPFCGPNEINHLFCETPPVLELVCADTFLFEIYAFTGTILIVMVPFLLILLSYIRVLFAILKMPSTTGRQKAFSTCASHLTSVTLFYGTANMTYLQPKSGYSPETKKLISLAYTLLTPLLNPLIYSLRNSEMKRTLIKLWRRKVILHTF
Summary of the method: as §1

[5] = biological target: T5, OR10A4 (Homo sapiens) (UniProt Q9H209)
T5 sequence (whole entry): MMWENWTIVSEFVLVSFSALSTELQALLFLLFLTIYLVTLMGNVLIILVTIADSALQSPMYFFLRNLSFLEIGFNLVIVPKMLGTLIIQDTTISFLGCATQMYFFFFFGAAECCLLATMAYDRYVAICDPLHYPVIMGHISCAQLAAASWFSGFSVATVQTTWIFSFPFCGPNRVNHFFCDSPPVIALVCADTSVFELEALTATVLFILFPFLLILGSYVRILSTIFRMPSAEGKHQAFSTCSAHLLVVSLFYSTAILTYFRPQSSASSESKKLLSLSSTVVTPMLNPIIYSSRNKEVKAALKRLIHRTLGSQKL
Summary of the method: as §1

[6] = biological target: T6, OR10A5 (Homo sapiens) (UniProt Q9H207)
T6 sequence (whole entry): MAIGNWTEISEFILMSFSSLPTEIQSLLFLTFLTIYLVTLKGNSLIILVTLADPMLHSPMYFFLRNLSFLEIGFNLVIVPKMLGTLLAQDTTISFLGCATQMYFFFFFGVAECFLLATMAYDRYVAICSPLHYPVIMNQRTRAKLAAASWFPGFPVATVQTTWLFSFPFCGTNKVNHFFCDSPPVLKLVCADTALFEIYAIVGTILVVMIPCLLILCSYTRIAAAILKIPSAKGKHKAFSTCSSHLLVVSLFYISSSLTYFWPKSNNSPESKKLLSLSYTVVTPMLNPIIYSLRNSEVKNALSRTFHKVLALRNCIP
Summary of the method: as §1

[7] = biological target: T7, OR10A7 (Homo sapiens) (UniProt Q8NGE5)
T7 sequence (whole entry): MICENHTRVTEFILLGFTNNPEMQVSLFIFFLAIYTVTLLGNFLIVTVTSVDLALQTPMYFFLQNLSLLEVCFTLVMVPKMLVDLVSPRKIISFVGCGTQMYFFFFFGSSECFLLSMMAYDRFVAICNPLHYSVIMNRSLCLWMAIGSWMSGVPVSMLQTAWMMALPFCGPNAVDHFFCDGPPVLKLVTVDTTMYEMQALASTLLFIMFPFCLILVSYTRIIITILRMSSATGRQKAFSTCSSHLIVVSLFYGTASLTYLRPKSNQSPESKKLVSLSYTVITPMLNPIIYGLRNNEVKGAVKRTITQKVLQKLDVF
Summary of the method: as §1

[8] = biological target: T8, OR10AD1 (Homo sapiens) (UniProt Q8NGE0)
T8 sequence (whole entry): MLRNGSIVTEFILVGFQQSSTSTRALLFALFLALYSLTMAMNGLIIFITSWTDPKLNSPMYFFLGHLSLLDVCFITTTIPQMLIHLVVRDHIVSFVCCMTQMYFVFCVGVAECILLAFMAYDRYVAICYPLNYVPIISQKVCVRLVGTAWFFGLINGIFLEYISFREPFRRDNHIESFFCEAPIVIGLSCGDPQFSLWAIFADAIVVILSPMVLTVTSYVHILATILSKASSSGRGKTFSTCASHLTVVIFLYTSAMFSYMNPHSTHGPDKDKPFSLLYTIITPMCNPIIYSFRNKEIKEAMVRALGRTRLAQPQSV
Summary of the method: as §1

[9] = biological target: T9, OR10AG1 (Homo sapiens) (UniProt Q8NH19)
T9 sequence (whole entry): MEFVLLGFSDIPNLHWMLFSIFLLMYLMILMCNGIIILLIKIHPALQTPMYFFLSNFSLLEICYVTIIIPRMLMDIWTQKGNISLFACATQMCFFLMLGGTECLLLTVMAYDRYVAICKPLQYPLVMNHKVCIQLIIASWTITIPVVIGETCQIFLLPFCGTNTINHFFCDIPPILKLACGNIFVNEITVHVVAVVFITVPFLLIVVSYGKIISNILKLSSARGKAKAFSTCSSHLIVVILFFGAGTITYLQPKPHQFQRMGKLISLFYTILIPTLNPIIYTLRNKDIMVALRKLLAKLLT
Summary of the method: as §1

[10] = biological target: T10, OR10C1 (Homo sapiens) (UniProt Q96KK4)
T10 sequence (whole entry): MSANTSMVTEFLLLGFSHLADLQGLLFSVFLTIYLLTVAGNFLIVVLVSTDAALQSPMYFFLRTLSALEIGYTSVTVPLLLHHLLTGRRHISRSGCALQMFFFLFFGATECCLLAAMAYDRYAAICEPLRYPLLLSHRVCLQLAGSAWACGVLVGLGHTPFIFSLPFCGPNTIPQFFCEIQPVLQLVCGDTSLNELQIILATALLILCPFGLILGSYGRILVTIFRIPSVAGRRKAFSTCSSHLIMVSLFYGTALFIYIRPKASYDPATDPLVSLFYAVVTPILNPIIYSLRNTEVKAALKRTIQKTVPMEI
Summary of the method: as §1

[11] = biological target: T11, OR10D3 (Homo sapiens) (UniProt Q8NH80)
T11 sequence (whole entry): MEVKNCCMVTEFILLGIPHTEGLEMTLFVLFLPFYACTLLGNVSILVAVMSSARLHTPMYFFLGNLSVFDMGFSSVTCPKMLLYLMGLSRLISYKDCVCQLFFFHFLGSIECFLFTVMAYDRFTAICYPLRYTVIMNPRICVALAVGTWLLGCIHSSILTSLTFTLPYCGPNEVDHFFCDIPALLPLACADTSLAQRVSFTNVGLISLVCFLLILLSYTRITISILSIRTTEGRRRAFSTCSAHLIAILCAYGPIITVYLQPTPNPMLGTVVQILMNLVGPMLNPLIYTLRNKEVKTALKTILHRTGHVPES
Summary of the method: as §1

[12] = test system: T12, O5AP2 A105T
T12 sequence (whole entry): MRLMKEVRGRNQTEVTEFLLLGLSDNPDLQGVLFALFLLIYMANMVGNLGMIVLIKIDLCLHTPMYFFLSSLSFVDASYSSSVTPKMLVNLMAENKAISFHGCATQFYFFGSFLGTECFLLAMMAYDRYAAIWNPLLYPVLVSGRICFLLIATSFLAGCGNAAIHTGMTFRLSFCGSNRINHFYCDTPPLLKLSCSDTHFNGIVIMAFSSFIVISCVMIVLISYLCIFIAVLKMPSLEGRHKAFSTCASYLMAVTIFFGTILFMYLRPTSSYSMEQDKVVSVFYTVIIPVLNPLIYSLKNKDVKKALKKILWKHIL
Summary of the method: as §1

[13] = test system: T13, O5AU1
T13 sequence (whole entry): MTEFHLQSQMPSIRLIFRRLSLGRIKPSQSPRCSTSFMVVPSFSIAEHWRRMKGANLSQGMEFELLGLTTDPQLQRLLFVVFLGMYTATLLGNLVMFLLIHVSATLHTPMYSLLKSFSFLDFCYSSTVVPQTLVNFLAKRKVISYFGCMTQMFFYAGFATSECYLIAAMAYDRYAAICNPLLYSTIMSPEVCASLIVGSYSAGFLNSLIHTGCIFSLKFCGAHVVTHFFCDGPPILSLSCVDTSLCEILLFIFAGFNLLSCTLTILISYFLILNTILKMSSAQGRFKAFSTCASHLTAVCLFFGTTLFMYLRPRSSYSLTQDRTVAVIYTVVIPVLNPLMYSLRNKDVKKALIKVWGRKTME
Summary of the method: as §1

[14] = test system: T14, O5H14
T14 sequence (whole entry): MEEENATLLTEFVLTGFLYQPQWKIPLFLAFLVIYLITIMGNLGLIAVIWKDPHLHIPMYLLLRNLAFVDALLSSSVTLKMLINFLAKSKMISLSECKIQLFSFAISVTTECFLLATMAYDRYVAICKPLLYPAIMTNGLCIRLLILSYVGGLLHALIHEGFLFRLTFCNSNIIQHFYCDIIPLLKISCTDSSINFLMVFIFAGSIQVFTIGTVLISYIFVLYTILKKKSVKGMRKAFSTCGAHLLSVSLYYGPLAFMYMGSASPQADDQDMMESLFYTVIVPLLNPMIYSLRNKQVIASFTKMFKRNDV
Summary of the method: as §1

[15] = test system: T15, O5H15 V108I S148T T167S
T15 sequence (whole entry): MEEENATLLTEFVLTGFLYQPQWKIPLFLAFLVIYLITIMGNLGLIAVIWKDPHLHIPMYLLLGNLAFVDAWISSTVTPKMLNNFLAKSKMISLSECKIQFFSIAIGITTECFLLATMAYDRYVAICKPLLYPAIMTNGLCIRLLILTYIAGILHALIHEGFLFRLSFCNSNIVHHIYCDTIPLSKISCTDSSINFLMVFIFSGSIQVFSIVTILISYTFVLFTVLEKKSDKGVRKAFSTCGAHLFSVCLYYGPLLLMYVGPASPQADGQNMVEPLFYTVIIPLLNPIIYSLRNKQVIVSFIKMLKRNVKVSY
Summary of the method: as §1

[16] = test system: T16, O6C65 T222A
T16 sequence (whole entry): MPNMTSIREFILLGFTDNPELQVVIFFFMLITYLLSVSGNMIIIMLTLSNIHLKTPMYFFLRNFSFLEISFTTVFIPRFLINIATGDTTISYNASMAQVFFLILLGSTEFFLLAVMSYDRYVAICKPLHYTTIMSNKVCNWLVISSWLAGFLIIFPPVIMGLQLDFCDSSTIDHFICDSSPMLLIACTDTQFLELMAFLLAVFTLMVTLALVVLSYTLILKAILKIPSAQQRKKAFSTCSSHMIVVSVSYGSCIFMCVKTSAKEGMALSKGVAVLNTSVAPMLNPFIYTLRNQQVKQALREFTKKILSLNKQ
Summary of the method: as §1

[17] = test system: T17, O6C70 L181P
T17 sequence (whole entry): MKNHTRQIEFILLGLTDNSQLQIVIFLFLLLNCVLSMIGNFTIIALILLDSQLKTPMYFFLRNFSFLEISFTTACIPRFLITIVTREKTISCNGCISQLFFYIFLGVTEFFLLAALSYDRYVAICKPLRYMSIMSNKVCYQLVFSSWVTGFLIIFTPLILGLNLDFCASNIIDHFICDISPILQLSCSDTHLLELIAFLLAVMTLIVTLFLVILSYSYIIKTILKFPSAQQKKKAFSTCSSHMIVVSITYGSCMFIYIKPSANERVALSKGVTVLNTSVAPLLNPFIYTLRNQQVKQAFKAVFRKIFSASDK
Summary of the method: as §1

[18] = test system: T18, O7E24 S193F P242S
T18 sequence (whole entry): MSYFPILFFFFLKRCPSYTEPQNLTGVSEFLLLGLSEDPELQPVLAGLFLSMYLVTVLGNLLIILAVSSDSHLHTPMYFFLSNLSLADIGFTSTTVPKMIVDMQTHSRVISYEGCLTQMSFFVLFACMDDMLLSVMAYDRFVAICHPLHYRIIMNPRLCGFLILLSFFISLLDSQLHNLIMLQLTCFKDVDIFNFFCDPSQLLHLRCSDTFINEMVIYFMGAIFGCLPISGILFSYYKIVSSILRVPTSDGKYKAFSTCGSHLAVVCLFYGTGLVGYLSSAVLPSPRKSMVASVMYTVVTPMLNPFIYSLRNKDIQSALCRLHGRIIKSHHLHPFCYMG
Summary of the method: as §1

[19] = test system: T19, O7E24
T19 sequence (whole entry): T18 sequence (whole entry) with F193S
Summary of the method: as §1

Measured: odorant receptor agonist call

CC1CC=CCCCCCCCCC(=O)C1 (stereo not given)
active: [1]

CCCCCCCC(=O)CCCCCCC
inactive: [1]

O=C1C=CCCCCCCCCCCCCO1
inactive: [1]

O=C1CCCCCCC=CCCCCCCC1
active: [1]

O=C1CCCCCC=CCCCCCCCCO1
inactive: [1]

CCC(=O)OCCCc1ccccc1
inactive: [2]

CCCCCC(S)C(C)CO (stereo not given)
inactive: [3] | [4] | [5] | [6] | [2] | [7] | [8] | [9] | [10] | [11]

CC1CC=CCCCCCCCCCC(=O)C1 (stereo not given)
active: [1]

CCCC(S)CCOC(C)=O (stereo not given)
not listed: [1]
inactive: all other assays above
